# pKi: −log10 of the molar value.
# Target: T1, Corticotropin-releasing factor receptor 1 (Rattus norvegicus, UniProt P35353)
# T1 sequence (P35353 whole entry): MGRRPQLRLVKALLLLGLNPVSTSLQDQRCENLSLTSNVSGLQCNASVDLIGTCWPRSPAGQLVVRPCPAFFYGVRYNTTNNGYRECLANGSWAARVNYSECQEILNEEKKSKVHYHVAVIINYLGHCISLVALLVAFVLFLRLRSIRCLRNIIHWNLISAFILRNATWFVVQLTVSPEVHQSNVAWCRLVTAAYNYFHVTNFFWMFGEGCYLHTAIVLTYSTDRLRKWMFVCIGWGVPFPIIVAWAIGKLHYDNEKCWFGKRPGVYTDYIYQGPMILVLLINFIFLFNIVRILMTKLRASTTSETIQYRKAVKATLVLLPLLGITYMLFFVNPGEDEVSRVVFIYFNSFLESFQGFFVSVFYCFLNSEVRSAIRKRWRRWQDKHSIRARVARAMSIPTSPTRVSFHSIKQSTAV
# Assay: Binding affinity was determined against corticotropin releasing factor receptor 1
# Conditions: not given
# How it was run: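 Rat CRH1 receptor-binding assay run in pH 7.2 buffer; affinity reported as Ki.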
row,Compound,Ki
1,CCN(c1nc(C)cc(Cl)n1)c1ccc(C(C)C)cc1I,Not reliable

# Same assay, conditions: read-out: Ki
row,Compound,pKi
1,Cc1cc(C)c2ccn(-c3ccc(C(C)C)cc3Br)c2n1,7.33
2,Cc1cc(-c2ccccc2)c2ccn(-c3ccc(C(C)C)cc3Br)c2n1,7.44
3,COc1cc(Br)c(-n2ccc3c(C)cc(C)nc32)c(OC)c1,9.00
4,Cc1ccnc2c1ccn2-c1ccc(C(C)C)cc1Br,< 5.00
5,CCN(c1cc(C)nc(C)n1)c1ccc(C(C)C)cc1Br,< 6.00
6,Cc1cc(=O)[nH]c2c1c(C#N)cn2-c1ccc(C(C)C)cc1Br,< 5.00
7,Cc1cc(N2CCOCC2)c2c(C#N)cn(-c3ccc(C(C)C)cc3Br)c2n1,6.95
8,Cc1ccnc2c1c(C#N)cn2-c1ccc(C(C)C)cc1Br,< 5.00
9,Cc1cc(C)c2c(C(=O)O)cn(-c3ccc(C(C)C)cc3Br)c2n1,< 5.00
10,CCN(c1nc(C)cc(N2CCOCC2)n1)c1ccc(C(C)C)cc1Br,7.66
11,Cc1ccc2ccn(-c3ccc(C(C)C)cc3Br)c2n1,6.65
12,Cc1cc(-c2ccccc2)c2c(C#N)cn(-c3ccc(C(C)C)cc3Br)c2n1,7.47
13,Cc1cc(N2CCOCC2)c2ccn(-c3ccc(C(C)C)cc3Br)c2n1,7.55
14,Cc1cc(C)c2c(C#N)cn(-c3ccc(C(C)C)cc3Br)c2n1,6.44
15,CCN(c1nc(C)cc(C)n1)c1c(Br)cc(OC)cc1OC,8.30
16,Cc1cc(C)nc(Nc2ccc(C(C)C)cc2Br)n1,< 5.00
17,Cc1ccc2c(C#N)cn(-c3ccc(C(C)C)cc3Br)c2[n+]1[O-],< 5.00
18,Cc1cc(C)c2c(C(N)=O)cn(-c3ccc(C(C)C)cc3Br)c2n1,< 5.00
19,Cc1cc(Cl)nc2c1ccn2-c1ccc(C(C)C)cc1Br,7.10
20,Cc1cc(Cl)c2ccn(-c3ccc(C(C)C)cc3Br)c2n1,7.17
21,Cc1cc(-c2ccccc2)nc2c1c(C#N)cn2-c1ccc(C(C)C)cc1Br,< 4.00
22,Cc1cc(C)nc(N(C)c2ccc(C(C)C)cc2I)n1,7.32
23,Cc1cc(Cl)c2c(C#N)cn(-c3ccc(C(C)C)cc3Br)c2n1,6.14
24,COc1cc(Br)c(-n2cc(C#N)c3c(C)cc(C)nc32)c(OC)c1,7.54
25,Cc1cc(-c2ccccc2)nc2c1ccn2-c1ccc(C(C)C)cc1Br,< 5.00
26,Cc1ccc2c(C#N)cn(-c3ccc(C(C)C)cc3Br)c2n1,5.89
27,CCN(c1nc(C)nc(N2CCOCC2)n1)c1c(Br)cc(OC)cc1OC,7.37
28,Cc1cc(Cl)nc2c1c(C#N)cn2-c1ccc(C(C)C)cc1Br,6.35

# From ChEMBL document CHEMBL1132597, “Corticotropin-releasing hormone receptor antagonists: framework design and synthesis guided by ligand conformational studies” (J Med Chem, 1999)
